Screening data: PubChem, The Scripps Research Institute Molecular Screening Center
OX1R antag-1 – antagonists of human orexin 1 receptor | CHO/OX1R cells, Fluo-8 calcium fluorescence, orexin A | 330,000 compounds, 0.43% hits | inhibition, % at 5 µM;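 active = inhibition above its plate's threshold, mean inhibition of all tested compounds on the plate plus 3 SD, cut at about 37% in these data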;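 note: 0% = orexin A challenge wells and 100% = SB-334867-A antagonist wells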
Target sequence (O43613 whole entry, looked up): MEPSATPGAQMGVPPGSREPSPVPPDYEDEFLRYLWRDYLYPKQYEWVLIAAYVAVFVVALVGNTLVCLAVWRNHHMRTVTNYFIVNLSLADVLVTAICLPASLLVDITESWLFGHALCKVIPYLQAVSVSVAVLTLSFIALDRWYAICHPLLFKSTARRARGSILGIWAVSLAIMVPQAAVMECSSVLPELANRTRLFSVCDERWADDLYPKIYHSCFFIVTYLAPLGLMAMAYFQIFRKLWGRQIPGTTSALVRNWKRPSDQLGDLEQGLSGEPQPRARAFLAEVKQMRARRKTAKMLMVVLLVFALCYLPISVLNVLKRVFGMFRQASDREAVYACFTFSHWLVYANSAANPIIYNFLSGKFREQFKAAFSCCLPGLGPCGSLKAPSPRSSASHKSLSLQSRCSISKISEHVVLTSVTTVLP
TAAR1 antagonist – human TAAR1 antagonism | CHO RD-HGA16 TAAR1, Fluo-8 calcium fluorescence, antagonist | 360,000 compounds, 1.5% hits | Q96RJ0 | inhibition, % at 3 µM;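 active = inhibition above a per-plate cutoff, the mean inhibition of test compounds on that plate plus 3 SD, cut at about 49% in these data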;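 note: 0% = DMSO plus EC80 beta-PEA response and 100% = DMSO alone without agonist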
Target sequence (Q96RJ0 whole entry, looked up): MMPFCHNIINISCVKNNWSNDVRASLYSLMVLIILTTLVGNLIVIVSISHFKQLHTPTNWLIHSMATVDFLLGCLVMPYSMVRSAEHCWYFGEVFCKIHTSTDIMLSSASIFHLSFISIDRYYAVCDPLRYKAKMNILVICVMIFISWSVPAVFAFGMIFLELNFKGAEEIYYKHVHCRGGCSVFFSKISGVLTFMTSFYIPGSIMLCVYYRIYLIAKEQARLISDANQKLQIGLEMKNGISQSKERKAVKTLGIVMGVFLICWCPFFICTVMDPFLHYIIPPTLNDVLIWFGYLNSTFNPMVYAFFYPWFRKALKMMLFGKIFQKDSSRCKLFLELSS
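Test system: RD-HGA16 CHO cells with stable hTAAR1 and Gα16 / Probe or stimulus: EC80 β-phenethylamine stimulus / Times: seeding 17-24 h prior, 75-min 37 °C, 30-min RT dye loading / Detection: Fluo-8 calcium-sensitive fluorescence / Read-out basis: % inhibition scaled between DMSO and EC80 PEA controls / Repeats: singlicate, one well per test compound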
TAAR1 ag – agonists of human TAAR1; CHO RD-HGA16 TAAR1, Fluo-8 calcium fluorescence; vehicle wells 0%, saturating PEA agonist 100%; 360,000 compounds, 0.99% hits; activation, % at 3 µM; AID 624467; Q96RJ0;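 active = activation above the mean activation of all test compounds in the run plus 3 SD, cut at about 38% in these data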
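Test system: RD-HGA16 (CHO) cells co-expressing Gα16 and hTAAR1; dosing: one-point dosing at 3 µM (nominal); timing: 17-24 h seeding, 75 min 37 °C dye, 30 min RT; signal: kinetic Fluo-8 calcium fluorescence; read-out basis: % activation relative to PEA EC100 response; controls: DMSO and PEA EC100; replicates: n 1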
OX1R antag-2 – OX1R (human) antagonism; AID 485270; OX1R-expressing cells, FRET antagonist read-out; 330,000 compounds, 1.8% hits; O43613; inhibition, % at 6.6 µM; in the data active = inhibition mostly above about 38%, no sharp cut-off; inactive = mostly below about 40%;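 note: 0% = agonist challenge alone and 100% = reference antagonist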
CHO parental Ca – counter-screen for OX1R antagonists: effect in parental CHO cells; parental CHO-K1, ATP-induced calcium, Fluo-8 fluorescence; inhibition, % at 5.6 µM; 330,000 compounds, 0.63% hits; AID 463079;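 active = inhibition above that plate's mean sample inhibition plus 3 SD, cut at about 26% in these data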;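 note: 0% = ATP-challenged DMSO wells and 100% = DMSO wells without ATP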
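Test system: untransfected parental CHO cell line; also added: ATP stimulus; dosing: 5.6 µM, single dose; signal: calcium-sensitive Fluo-8 fluorescence; measure: percent inhibition of ATP-evoked calcium rise, normalized to controls; benchmarks: low control ATP plus DMSO, high control DMSO only; replication: one well per compound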
GPR7 antagonist – human neuropeptides B/W receptor 1 antagonism. P48145. GPR7-expressing cells, fluorescence antagonist assay. inhibition, % at 4.4 µM. 290,000 compounds, 1.1% hits; in the data active = inhibition above about 16%, passing the limit was not always enough;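 note: cells stimulated with the agonist NPW; 0% = agonist with vehicle and 100% = vehicle without agonist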
GPR7 antag cf – confirmation of human GPR7 antagonists. inhibition, % at 4.4 µM. 2,400 compounds, 52% hits. AID 1952. shares compounds with GPR7 antagonist. GPR7-expressing cells, calcium fluorescence antagonist mode; in the data active = inhibition above about 24%;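 note: stimulated with the GPR7 agonist NPW; 0% = agonist plus vehicle and 100% = vehicle alone without agonist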
MCHR1 antagonist – antagonizes human MCHR1, a GPR7 antagonist counter-screen; shares compounds with GPR7 antagonist; MCHR1-expressing cells, fluorescence antagonist assay; inhibition, % at 4.4 µM; 2,400 compounds, 62% hits; in the data active = inhibition above about 22%;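 note: 0% = vehicle with agonist and 100% = vehicle without agonist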
OX1R Ca confirm – OX1R (human) antagonism, confirmed | AID 492963 | inhibition, % at 5 µM | shares compounds with OX1R antag-1 | 1,100 compounds, 38% hits | CHO/OX1R cells, orexin A calcium Fluo-8 fluorescence; in the data active = inhibition above about 29%;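 note: 0% = agonist challenge alone and 100% = reference antagonist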
CHO Ca counter – counter-screen for OX1R antagonists: effect in parental CHO cells. parental CHO-K1, ATP-induced calcium, Fluo-8 fluorescence. AID 492965. shares compounds with OX1R antag-1. 1,100 compounds, 9.3% hits. inhibition, % at 5.6 µM;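 active = inhibition above a per-plate limit, the mean inhibition of that plate's test compounds plus 3 SD, cut at about 25% in these data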;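 note: 0% = ATP challenge with DMSO and 100% = DMSO without ATP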
TAAR1 ag confirm – confirmation of human TAAR1 agonists; activation, % at 3 µM; shares compounds with TAAR1 ag; CHO RD-HGA16 TAAR1, Fluo-8 calcium fluorescence; scaled: DMSO 0%, maximal phenethylamine 100%; 2,400 compounds, 82% hits;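 active = activation above a cutoff set at the run's mean compound activation plus 3 SD, cut at about 39% in these data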
Ga16 ag counter – nonselective agonist in parental cells, TAAR1 agonist counter-screen | AID 651787 | shares compounds with TAAR1 ag | activation, % at 3 µM | 2,400 compounds, 50% hits | CHO-Ga16 parental, Fluo-8 calcium fluorescence; normalized to maximal ATP response, DMSO zero;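 active = activation above the run cutoff, the mean activation over all tested wells plus 3 SD, cut at about 12% in these data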;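 note: 0% = DMSO wells and 100% = maximal ATP response on the peak over basal ratio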
TAAR1 desens – human TAAR1 agonist that also desensitizes the receptor; shares compounds with TAAR1 ag; inhibition, % at 3 µM; 2,400 compounds, 46% hits; CHO RD-HGA16 hTAAR1, Fluo-8 calcium, beta-PEA response inhibition; AID 651951;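 active = inhibition above the run cutoff, the mean inhibition of all test compounds plus 3 SD, cut at about 49% in these data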;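 note: beta-PEA stimulus applied at its EC80; loss of beta-PEA calcium signal after compound pretreatment read as receptor desensitization; 0% = DMSO with beta-PEA at EC80 and 100% = DMSO alone without agonist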
Ga16 antag count – counter-screen for TAAR1 agonists: nonselective Ga16 antagonists; 2,400 compounds, 39% hits; shares compounds with TAAR1 ag; inhibition, % at 3 µM; CHO-Ga16 ATP-induced calcium, Fluo-8 fluorescence; AID 651952;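 active = inhibition above the plate's mean compound inhibition plus 3 SD, computed per plate, cut at about 22% in these data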;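 note: 0% = EC80 ATP with DMSO and 100% = DMSO wells without ATP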
The depositor's hits bear a star; nt = no result given. This is a sample that favours compounds with a hit; in the whole collection about 4.6% have one here.

SMILES	OX1R antag-1	TAAR1 antagonist	TAAR1 ag	OX1R antag-2	CHO parental Ca	GPR7 antagonist	OX1R Ca confirm	CHO Ca counter	others
O=C(Nc1ccccc1)Nc1ccno1	3	5	48*	-3	-23	27*	nt	nt	GPR7 antag cf=7;MCHR1 antagonist=6;TAAR1 ag confirm=87*;Ga16 ag counter=3;TAAR1 desens=67*;Ga16 antag count=13
O=C(Nc1ccc(C(=O)NCCCN2CCN(c3ccc(F)cc3)CC2)cc1)C1=CSCCO1	28	23	45*	1	17	36*	44*	27*	GPR7 antag cf=56*;MCHR1 antagonist=74*
COC(=O)C1=C(C)N(C)C(=NCc2ccc(OC)cc2)NC1c1ccc(F)cc1 (centres undefined)	nt	2	0	nt	nt	nt	nt	nt
CCc1ccc(Cn2nnc(C(=O)Nc3ccc(OC)cc3OC)c2N)cc1	14	10	72*	20	3	25*	nt	nt	GPR7 antag cf=42*;MCHR1 antagonist=19;TAAR1 ag confirm=60*;Ga16 ag counter=22*;TAAR1 desens=25;Ga16 antag count=20
CCOC(=O)[C@@H]1[C@H]2COc3cc(OC)ccc3[C@H]2N2C(=O)N(c3ccc(C(F)(F)F)cc3)C(=O)[C@]12C	31	26	7	20	50*	nt	nt	nt
Cc1cc(C(=O)N[C@H](c2ccccc2)[C@@]2(C)C[C@@H]2[C@@H](C)C(=O)Nc2ccc3ccccc3c2)n(C)n1	41	19	30	52	-2	9	12	-11
CCCCS(=O)(=O)N1CCCc2nc(-c3ccc(Br)cc3)ccc21	nt	19	1	nt	nt	nt	nt	nt
Fc1ccc(NC(=S)NCCc2ccccc2)c(F)c1F	17	13	25	10	-10	28*	nt	nt	GPR7 antag cf=8;MCHR1 antagonist=55*
O=C(c1ccc(F)cc1)C1CCN(CCn2c(=S)[nH]c3ccccc3c2=O)CC1	-13	nt	nt	15	-17	-1	nt	nt
CCNC(=O)C1(C)CCCN(Cc2ccccc2-c2ccccc2)C1 (centres undefined)	nt	-19	1	nt	nt	nt	nt	nt
Cc1noc(C)c1C(=O)OC(C(=O)NC1CCCC1)c1ccc(F)cc1 (centres undefined)	-11	nt	nt	10	-12	-3	nt	nt
Cn1c(=O)c(C(=O)NNC(=O)c2ccc(Br)cc2)c(O)c2ccccc21	27	5	6	7	19	-6	8	16
CCN1C(=O)C(=O)c2cc(C)ccc21	-8	-5	8	25	-6	nt	nt	nt
CCN=C1S/C(=C\c2ccc(N3CCOCC3)cc2C)C(=O)N1CC	-9	12	3	17	-8	-11	nt	nt
CCOn1c(=O)c[n+]([O-])c2ccccc21	-8	-25	3	40	-7	-19	nt	nt
CC(=O)Oc1ccc(C(=O)Nc2cccc(-c3nnc(-c4ccco4)o3)c2)cc1	-18	35	18	10	-8	1	nt	nt
CCCCOc1ccc(Br)cc1/C(C)=N/NC1=NCCN1	-26	8	58*	12	7	24*	nt	nt	GPR7 antag cf=36*;MCHR1 antagonist=60*;TAAR1 ag confirm=66*;Ga16 ag counter=10;TAAR1 desens=27;Ga16 antag count=7
COc1cccc(CN(C)C[C@H]2OCc3cnnn3CCCC(=O)N([C@@H](C)CO)C[C@@H]2C)c1	nt	-8	0	nt	nt	nt	nt	nt
COc1ccc(C(CC(=O)O)c2ccc3c(c2)OCO3)cc1 (centres undefined)	3	-8	0	13	3	-2	nt	nt
Cc1cc(OCC(=O)N(C)C2CCCCC2)cc(C)c1Cl	26	-29	18	37	9	-1	14	-5
O=S(=O)(c1ccc2c(c1)OCCO2)N1CCN(Cc2ccccc2)CC1	28	13	7	15	-2	4	-4	-4
O=C(CN1CCC(c2nc3ccccc3s2)CC1)NCc1cccs1	52*	25	9	3	4	48*	-5	-2	GPR7 antag cf=39*;MCHR1 antagonist=57*
O=C(Nn1cnnc1)c1ccc([N+](=O)[O-])cc1Cl	-14	-27	2	16	-9	nt	nt	nt
COc1cc(C(=O)OCC(=O)Nc2nnc(-c3ccccc3)o2)cc(OC)c1OC	-10	-31	4	33	7	nt	nt	nt
COc1ccc(C(C)=O)c2c(O)cccc12	32	-4	4	61	-8	-14	14	-4
SMILES	OX1R antag-1	TAAR1 antagonist	TAAR1 ag	OX1R antag-2	CHO parental Ca	GPR7 antagonist	OX1R Ca confirm	CHO Ca counter	others
COC(=O)[C@@]12C[C@@H](CC(=O)N3CCN(C(=O)c4ccco4)CC3)C(=O)N(Cc3ccccc3)C1=CCC(C)(C)C2	nt	-15	2	nt	nt	nt	nt	nt
CSc1ccc(/C=C/C(=O)OCC(=O)NC2CC2)cc1	11	11	6	8	-18	nt	nt	nt
CC(=O)Nc1cccc(C(=O)/C=C/c2ccc(N(C)C)cc2)c1	100*	58*	127*	21	82*	29*	nt	nt	GPR7 antag cf=60*;MCHR1 antagonist=62*;TAAR1 ag confirm=81*;Ga16 ag counter=96*;TAAR1 desens=71*;Ga16 antag count=75*
CC(=O)Nc1cccc(NC(=O)CSc2ccc(-c3ccccn3)nn2)c1	-10	-4	1	19	-30	-14	nt	nt
COC(=O)c1ccc2c(c1)C(C)(C)C(/C=C/c1ccccc1O)=[N+]2C	33	36	24	31	21	15	57*	46*
Cc1ccsc1C(=O)OCC(=O)NC1CCCCC1	nt	-17	2	nt	nt	nt	nt	nt
CC(C)(C)N(NC(=O)Nc1ccc(Cl)c(Cl)c1)C(=O)c1ccccc1	73*	15	21	20	29	1	8	10
